# What was measured:
# Experiment in all cases: Membrane translocation by confocal microscopy in living LNCaP cells
# Type in all cases: cell-based
# [1] = target: GFP-tagged PKCθ/P168K (Homo sapiens, UniProt Q04759, P168K); details: PMA, compared to wild type, not statistically significant
# Outline: (§1)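 Full-length PKCθ constructs in pEGFP-N1 transfected into LNCaP cells 48 h after plating (RPMI 1640, 10% FBS, 37 °C). After 24 h, PMA is added in phenol red-free DMEM/1% FBS. Live confocal imaging at 488 nm every 30 s. Membrane/cytoplasm mean GFP ratio from 4 μm² regions is normalized to time 0 and read at 5 and 10 min. Three independent experiments, unpaired two-tailed t test.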
# [2] = target: GFP-tagged PKCθ C1b-C1b chimera (Homo sapiens, UniProt Q04759, A164V/A195M/A196N/A207N/D203T/E161R/E178T/F166N/F167Y/F179L/H177G/I197V/I202Q/I206A/K185R/K199H/K200R/K208L/N184A/N194G/P168K/Q169S/Q189K/Q192A/R191D/S174E/T163K/T165Y/V175H/V180L/Y188L); details: response after 100 nM PMA, compared to wild type
# Outline: as §1
# [3] = target: GFP-tagged PKCθ C1a-C1a chimera (Homo sapiens, UniProt Q04759, A256N/A264Q/A278I/D263R/E246S/G249H/G266N/H247V/H271K/K235T/K240P/K261Q/L251F/L252V/L260Y/L280K/M267A/N238F/N268A/N279A/Q274I/R233E/R257K/R272K/S241Q/T250E/T275D/V236A/V269I/Y237T/Y239F)
# Outline: as §1
# [4] = target: GFP-tagged PKCθ ΔC1a (Homo sapiens, UniProt Q04759, DEL160-209)
# Outline: as §1
# [5] = target: GFP-tagged wild type PKCθ (Homo sapiens, UniProt Q04759)
# Outline: as §1
# [6] = target: GFP-tagged PKCθ ΔC1b (Homo sapiens, UniProt Q04759, DEL232-281); details: 100 nM, 1 μM and 10 μM PMA
# [7] = target: GFP-tagged PKCθ/K240P (Homo sapiens, UniProt Q04759, K240P); details: 1 μM PMA
# Outline: as §1
structure (smiles),measurement,setting,value
"CCCCCCCCCCCCCC(=O)O[C@@H]1[C@@H](C)[C@@]2(O)[C@@H](C=C(CO)C[C@]3(O)C(=O)C(C)=C[C@@H]23)[C@@H]2C(C)(C)[C@]12OC(C)=O [PMA, phorbol 12-myristate 13-acetate]",translocation to the plasma membrane (membrane/cytoplasm ratio),[1],increased translocation
same,translocation to the plasma membrane (membrane/cytoplasm ratio),[2],stronger translocation
same,translocation to the plasma membrane (membrane/cytoplasm ratio),[3]; 1 μM PMA,no translocation
same,translocation to the plasma membrane (membrane/cytoplasm ratio),[3]; 10 μM PMA,very small but statistically significant increase in the translocation
same,enhancement of translocation to the plasma membrane,"[4]; 100 nM PMA, deletion of C1a versus full length PKCθ",5 fold
same,translocation to the plasma membrane (membrane/cytoplasm ratio),"[4]; PMA, compared to wild type",enhanced membrane interaction compared to the wild type
same,translocation to the plasma membrane (membrane/cytoplasm ratio),[5]; 100 nM PMA,little response
same,translocation to the plasma membrane (membrane/cytoplasm ratio),"[5]; 1 and 10 μM PMA, 5 and 10 min",translocated in a dose dependent manner
same,translocation to the plasma membrane (membrane/cytoplasm ratio),[6],complete loss of plasma membrane translocation
same,translocation to the plasma membrane (membrane/cytoplasm ratio),[7],modestly decreased translocation

# From paper PMC6957261 (Biochimica et biophysica acta. Biomembranes, 2018)
